Legend:
[1] = molecular target: T1, GABA-A receptor; alpha-2/beta-3/gamma-2 (Homo sapiens, UniProt P18507+P28472+P47869); assay: Binding affinity to human recombinant gamma-aminobutyric-acid (GABA) A receptor alpha-2-beta-3-gamma-2; type: protein-complex assay
T1 sequence (P18507 whole entry): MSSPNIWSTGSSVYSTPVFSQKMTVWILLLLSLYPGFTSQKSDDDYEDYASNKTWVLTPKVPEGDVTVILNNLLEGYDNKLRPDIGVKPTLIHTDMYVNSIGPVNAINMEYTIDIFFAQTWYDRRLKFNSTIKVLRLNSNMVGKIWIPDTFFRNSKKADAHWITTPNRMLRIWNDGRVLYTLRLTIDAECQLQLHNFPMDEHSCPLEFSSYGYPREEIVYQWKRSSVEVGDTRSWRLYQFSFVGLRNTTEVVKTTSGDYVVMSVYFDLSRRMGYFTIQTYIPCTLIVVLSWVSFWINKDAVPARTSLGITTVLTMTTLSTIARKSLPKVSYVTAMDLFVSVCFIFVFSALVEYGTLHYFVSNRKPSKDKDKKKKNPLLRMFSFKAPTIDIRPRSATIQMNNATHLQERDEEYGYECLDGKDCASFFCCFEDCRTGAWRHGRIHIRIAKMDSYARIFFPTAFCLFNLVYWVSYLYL
T1 sequence (P28472 whole entry): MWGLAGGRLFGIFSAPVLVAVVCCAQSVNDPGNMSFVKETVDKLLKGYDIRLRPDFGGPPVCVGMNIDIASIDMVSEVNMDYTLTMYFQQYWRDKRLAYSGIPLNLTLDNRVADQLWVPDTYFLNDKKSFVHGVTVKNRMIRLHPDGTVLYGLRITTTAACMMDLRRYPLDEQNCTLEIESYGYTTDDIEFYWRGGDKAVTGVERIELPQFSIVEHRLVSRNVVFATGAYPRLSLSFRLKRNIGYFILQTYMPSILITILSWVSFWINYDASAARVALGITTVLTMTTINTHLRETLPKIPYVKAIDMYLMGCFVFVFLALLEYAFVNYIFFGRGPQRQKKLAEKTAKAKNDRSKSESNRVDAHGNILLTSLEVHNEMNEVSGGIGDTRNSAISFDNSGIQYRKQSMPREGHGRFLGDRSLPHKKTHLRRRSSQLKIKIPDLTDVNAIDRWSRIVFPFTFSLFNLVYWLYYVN
T1 sequence (P47869 whole entry): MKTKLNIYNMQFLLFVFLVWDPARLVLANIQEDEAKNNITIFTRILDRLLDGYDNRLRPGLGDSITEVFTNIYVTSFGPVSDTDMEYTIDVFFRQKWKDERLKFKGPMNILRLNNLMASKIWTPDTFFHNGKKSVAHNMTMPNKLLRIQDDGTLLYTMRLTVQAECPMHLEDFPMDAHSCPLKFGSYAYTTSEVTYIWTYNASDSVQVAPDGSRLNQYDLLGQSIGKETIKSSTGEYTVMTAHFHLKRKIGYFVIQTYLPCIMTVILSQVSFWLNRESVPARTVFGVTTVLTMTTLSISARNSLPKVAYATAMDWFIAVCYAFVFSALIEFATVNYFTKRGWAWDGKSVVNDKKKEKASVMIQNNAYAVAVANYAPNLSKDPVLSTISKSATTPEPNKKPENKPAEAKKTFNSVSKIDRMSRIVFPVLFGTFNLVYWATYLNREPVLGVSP

[2] = molecular target: T2, GABA-A receptor; alpha-3/beta-3/gamma-2 (Homo sapiens, UniProt P18507+P28472+P34903); assay: Binding affinity for human recombinant gamma-aminobutyric-acid (GABA) A receptor alpha-3-beta-3-gamma-2; type: protein-complex assay
T2 sequence (P18507 whole entry): T1 sequence (P18507 whole entry)
T2 sequence (P28472 whole entry): T1 sequence (P28472 whole entry)
T2 sequence (P34903 whole entry): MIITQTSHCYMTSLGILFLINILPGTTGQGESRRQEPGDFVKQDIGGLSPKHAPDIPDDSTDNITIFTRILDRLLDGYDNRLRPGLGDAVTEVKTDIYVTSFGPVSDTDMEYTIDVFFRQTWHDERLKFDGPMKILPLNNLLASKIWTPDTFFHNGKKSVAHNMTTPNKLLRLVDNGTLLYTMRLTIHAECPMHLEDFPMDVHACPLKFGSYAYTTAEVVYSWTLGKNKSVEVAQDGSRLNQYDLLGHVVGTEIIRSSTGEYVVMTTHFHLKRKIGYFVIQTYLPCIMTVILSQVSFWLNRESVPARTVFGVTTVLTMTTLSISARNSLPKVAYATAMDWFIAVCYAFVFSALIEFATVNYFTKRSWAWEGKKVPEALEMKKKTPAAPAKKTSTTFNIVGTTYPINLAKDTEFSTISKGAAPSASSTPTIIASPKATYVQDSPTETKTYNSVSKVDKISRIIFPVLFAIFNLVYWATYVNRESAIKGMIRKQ

[3] = Selectivity ratio of alpha1 beta-3 gamma2 GABA A / BzR and alpha5 beta-3 gamma2 GABA A / BzR
[4] = molecular target: T3, GABA-A receptor; alpha-1/beta-3/gamma-2 (Homo sapiens, UniProt P14867+P18507+P28472); assay: Binding affinity for human recombinant gamma-aminobutyric-acid (GABA) A receptor alpha-1-beta-3-gamma-2; type: protein-complex assay
T3 sequence (P14867 whole entry): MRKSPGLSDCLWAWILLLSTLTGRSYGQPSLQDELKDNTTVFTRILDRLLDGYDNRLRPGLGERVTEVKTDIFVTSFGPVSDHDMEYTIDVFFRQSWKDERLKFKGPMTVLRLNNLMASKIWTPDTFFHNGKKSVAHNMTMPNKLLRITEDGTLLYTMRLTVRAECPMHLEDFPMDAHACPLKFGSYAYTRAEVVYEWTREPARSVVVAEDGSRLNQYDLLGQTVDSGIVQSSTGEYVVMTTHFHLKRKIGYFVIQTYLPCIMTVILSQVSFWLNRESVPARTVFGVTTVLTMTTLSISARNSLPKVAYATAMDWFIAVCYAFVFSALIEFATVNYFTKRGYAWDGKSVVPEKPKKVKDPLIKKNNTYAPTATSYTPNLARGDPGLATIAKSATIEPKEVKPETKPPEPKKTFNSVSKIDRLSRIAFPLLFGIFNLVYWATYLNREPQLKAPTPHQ
T3 sequence (P18507 whole entry): T1 sequence (P18507 whole entry)
T3 sequence (P28472 whole entry): T1 sequence (P28472 whole entry)

[5] = molecular target: T4, GABA-A receptor; alpha-5/beta-3/gamma-2 (Homo sapiens, UniProt P18507+P28472+P31644); assay: Binding affinity for human recombinant gamma-aminobutyric-acid (GABA) A receptor alpha-5-beta-3-gamma-2; type: protein-complex assay
T4 sequence (P18507 whole entry): T1 sequence (P18507 whole entry)
T4 sequence (P28472 whole entry): T1 sequence (P28472 whole entry)
T4 sequence (P31644 whole entry): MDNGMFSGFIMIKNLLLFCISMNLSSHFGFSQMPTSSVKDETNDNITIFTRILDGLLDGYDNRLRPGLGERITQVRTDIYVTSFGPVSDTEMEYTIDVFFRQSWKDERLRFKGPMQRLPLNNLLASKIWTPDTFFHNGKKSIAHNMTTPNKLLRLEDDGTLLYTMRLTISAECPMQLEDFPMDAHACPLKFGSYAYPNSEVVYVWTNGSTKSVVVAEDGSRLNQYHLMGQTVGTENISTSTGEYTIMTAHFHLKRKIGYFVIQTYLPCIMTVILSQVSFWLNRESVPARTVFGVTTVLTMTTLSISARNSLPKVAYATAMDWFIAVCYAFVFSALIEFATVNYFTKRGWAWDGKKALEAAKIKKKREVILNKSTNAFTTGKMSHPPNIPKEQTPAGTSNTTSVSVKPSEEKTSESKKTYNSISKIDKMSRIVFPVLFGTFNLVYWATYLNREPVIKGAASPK

[6] = molecular target: GABA-A receptor; alpha-6/beta-3/gamma-2 (Homo sapiens, UniProt P18507+P28472+Q16445); assay: Binding affinity for human recombinant gamma-aminobutyric-acid (GABA) A receptor alpha-6-beta-3-gamma-2; type: protein-complex assay
How it was run: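 Ltk⁻ cells expressing human α6β3γ2 were harvested by scraping into PBS, centrifuged at 3000g and resuspended in 10 mM KH₂PO₄/100 mM KCl (pH 7.4). Incubation was 1 h at 4 °C with filter harvest and scintillation counting.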

Chain of GABA-A receptor; alpha-6/beta-3/gamma-2 (Q16445 whole entry, one chain of several): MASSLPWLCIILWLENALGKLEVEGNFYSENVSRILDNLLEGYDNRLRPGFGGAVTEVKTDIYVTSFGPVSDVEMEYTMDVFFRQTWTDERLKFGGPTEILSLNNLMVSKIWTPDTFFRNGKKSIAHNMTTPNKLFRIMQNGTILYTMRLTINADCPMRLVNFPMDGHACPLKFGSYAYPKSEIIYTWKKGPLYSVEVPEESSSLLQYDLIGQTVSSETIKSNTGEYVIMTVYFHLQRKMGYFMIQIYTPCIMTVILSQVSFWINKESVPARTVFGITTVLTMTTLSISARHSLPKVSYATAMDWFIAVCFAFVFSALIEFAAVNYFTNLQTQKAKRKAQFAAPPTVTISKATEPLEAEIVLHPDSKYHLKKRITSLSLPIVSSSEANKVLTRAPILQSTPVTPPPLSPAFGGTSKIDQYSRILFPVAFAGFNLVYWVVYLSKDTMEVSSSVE

SMILES | Ki [1] | Ki [2] | Ratio [3] | Ki [4] | Ki [5] | Ki [6]
CN1Cc2c(C(=O)OC(C)(C)C)ncn2-c2ccc(N=[N+]=[N-])cc2C1=O | 22.1 nM | 9.84 nM | 24.3 | – | – | –
O=C1C2C=Nc3ccccc3C2=NN1c1ccccc1 (stereo unspecified) [CGS-8216] | 0.08 nM | 0.12 nM | – | 0.05 nM | 0.25 nM | 17 nM
O=c1c2c[nH]c3ccc(Br)cc3c-2nn1-c1ccccc1 | 0.08 nM | 0.05 nM | – | 0.06 nM | 0.12 nM | 4 nM
O=[N+]([O-])c1ccc2[nH]c3cnc([N+](=O)[O-])cc3c2c1 | 83.1 nM | – | – | 12.9 nM | 314 nM | > 50000 nM
CC(C)(C)OC(=O)c1ncn2c1[C@@H]1CCCN1C(=O)c1c(Br)cccc1-2 [BRETAZENIL] | 0.64 nM | 0.2 nM | – | 0.35 nM | 0.5 nM | 12.7 nM
CCCOc1ccc2c(c1)c1c(COC)c(C(=O)OCC)ncc1n2C | 105 nM | 164 nM | – | 25.6 nM | 161 nM | > 10000 nM
C#Cc1ccc(-n2[nH]c3c(cnc4ccccc43)c2=O)cc1 | 0.03 nM | 0.04 nM | – | 0.07 nM | 0.17 nM | –
COc1ccc2ncc3c(=O)n(-c4ccccc4)[nH]c3c2c1 | 0.1 nM | 0.09 nM | – | 0.11 nM | 0.2 nM | > 10 nM
CN1C(=O)CN=C(C2CCC2)c2cc(F)ccc21 | > 300 nM | > 300 nM | – | > 300 nM | > 300 nM | > 300 nM
CCOC(=O)c1[nH]cc2nc3ccc(OC)cc3c-2c1CC | 2.9 nM | 2.8 nM | – | 1.6 nM | 1 nM | > 1000 nM
c1cnc2c3[nH]cc4[nH]c5ccccc5c4c-3nc2c1 | 118 nM | 156 nM | – | 28 nM | 1000 nM | > 10000 nM
O=c1c2cnc3ccccc3c2[nH]n1-c1ccc(Br)cc1 | 0.21 nM | 0.25 nM | – | 0.18 nM | 1.3 nM | 40 nM
S=C=Nc1cc2c3ccccc3nc-2c[nH]1 | 120 nM | 141 nM | – | 67.2 nM | > 3000 nM | > 10000 nM
CCCOc1ccc2[nH]c3cnc(C(=O)NN)c(COC)c3c2c1 | 422 nM | 400 nM | – | 46 nM | 108 nM | > 300 nM
CN1C(=O)CN=C(c2ccsc2)c2cc(Cl)ccc21 | > 300 nM | > 300 nM | – | > 300 nM | > 300 nM | > 300 nM
